In PMC6021137 (Clinical cancer research : an official journal of the …, 2013):
pIC50: −log10 of the molar value. Values joined by “and” are separate entries in the source; they are usually repeats but may differ in a detail not shown here. Equal entries are not always repeated.

Assays:
[1] = system: CWR22Pc xenograft tumors; experiment: CWR22Pc xenograft tumor growth; type: in vivo
[2] = system: CWR22Rv1 tumor xenografts (orthotopic); experiment: Orthotopic CWR22Rv1 xenograft tumor growth; type: in vivo, SCID mice; conditions: oral gavage
In short: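 Luciferase-tagged CWR22Rv1 cells were implanted orthotopically into the prostates of male CB-17 SCID mice. Mice received test compound at 10 or 30 mg/kg, or vehicle (0.1% Tween 80/0.5% methylcellulose), daily by oral gavage. […]. Growth suppression was assessed at end of treatment versus vehicle.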

[3] = system: Stat5a/b dimerization; experiment: Stat5a/b dimerization by co-immunoprecipitation in PC-3 cells; type: cell-based, human; conditions: 2 h pre-treatment, 10 nM hPrl
[4] = system: CWR22Rv1 cells; experiment: Caspase-3 activation assay; type: cell-based, human; conditions: 800 nM, 72 h
[5] = system: normal prostate epithelial cells (RC165N); experiment: Cell viability assay; type: cell-based; conditions: Homo sapiens, 72 h
[6] = target: T1, Stat5a (Homo sapiens, UniProt O60674); experiment: Stat5a phosphorylation, immunoprecipitation/immunoblotting, CWR22Pc cells; type: cell-based; conditions: read-out: IC50, inhibition of constitutive activation of Stat5a; exponentially growing CWR22Pc cells
[7] = system: clinical prostate cancers ex vivo in organ explant cultures; experiment: Ex vivo organ explant cultures of clinical PCs; type: cell-based, human
[8] = system: DU145; experiment: Cell viability assay; type: cell-based; conditions: Homo sapiens, DU-145, 72 h
[9] = system: CWR22Pc cells; experiment: Cell viability assay; type: cell-based; conditions: Homo sapiens, 72 h, read-out: GI50 (number of viable cells decreased by 50%)
[10] = target: T2, Stat5b (Homo sapiens, UniProt O60674); experiment: Stat5b phosphorylation, immunoprecipitation/immunoblotting, CWR22Rv1 cells; type: cell-based
[11] = system: CWR22Rv1 cells; experiment: Cell viability assay; type: cell-based; conditions: Homo sapiens, CWR22Rv1, 72 h, read-out: GI50 (number of viable cells decreased by 50%)
[12] = target: T2, Stat5b; experiment: Stat5b phosphorylation, immunoprecipitation/immunoblotting, CWR22Pc cells; type: cell-based
[13] = system: PC-3; experiment: Cell viability assay; type: cell-based; conditions: Homo sapiens, PC-3, 72 h
[14] = system: CWR22Rv1 tumor xenografts (s.c.); experiment: Subcutaneous CWR22Rv1 xenograft tumor growth; type: in vivo, SCID mice; conditions: for suppression of s.c. tumor growth at end of treatment: oral gavage
[15] = system: CWR22Pc cells; experiment: Caspase-3 activation assay; type: cell-based, human; conditions: 800 nM, 48 h
[16] = system: Stat5a/b nuclear translocation; experiment: Nuclear translocation of Stat5a/b, immunofluorescence in PC-3 cells; type: cell-based, human; conditions: 200 nM AZD1480 for 2 h, 10 nM hPrl 20 min
[17] = system: CWR22Pc cells; experiment: Cell cycle analysis; type: cell-based, human; conditions: CWR22Pc, 24, 48 and 72 h
[18] = target: T1, Stat5a; experiment: Stat5a phosphorylation, immunoprecipitation/immunoblotting, CWR22Rv1 cells; type: cell-based; conditions: read-out: IC50, inhibition of constitutive activation of Stat5a; exponentially growing CWR22Rv1 cells
[19] = tumors harvested at end of treatment

T2 sequence (O60674 whole entry): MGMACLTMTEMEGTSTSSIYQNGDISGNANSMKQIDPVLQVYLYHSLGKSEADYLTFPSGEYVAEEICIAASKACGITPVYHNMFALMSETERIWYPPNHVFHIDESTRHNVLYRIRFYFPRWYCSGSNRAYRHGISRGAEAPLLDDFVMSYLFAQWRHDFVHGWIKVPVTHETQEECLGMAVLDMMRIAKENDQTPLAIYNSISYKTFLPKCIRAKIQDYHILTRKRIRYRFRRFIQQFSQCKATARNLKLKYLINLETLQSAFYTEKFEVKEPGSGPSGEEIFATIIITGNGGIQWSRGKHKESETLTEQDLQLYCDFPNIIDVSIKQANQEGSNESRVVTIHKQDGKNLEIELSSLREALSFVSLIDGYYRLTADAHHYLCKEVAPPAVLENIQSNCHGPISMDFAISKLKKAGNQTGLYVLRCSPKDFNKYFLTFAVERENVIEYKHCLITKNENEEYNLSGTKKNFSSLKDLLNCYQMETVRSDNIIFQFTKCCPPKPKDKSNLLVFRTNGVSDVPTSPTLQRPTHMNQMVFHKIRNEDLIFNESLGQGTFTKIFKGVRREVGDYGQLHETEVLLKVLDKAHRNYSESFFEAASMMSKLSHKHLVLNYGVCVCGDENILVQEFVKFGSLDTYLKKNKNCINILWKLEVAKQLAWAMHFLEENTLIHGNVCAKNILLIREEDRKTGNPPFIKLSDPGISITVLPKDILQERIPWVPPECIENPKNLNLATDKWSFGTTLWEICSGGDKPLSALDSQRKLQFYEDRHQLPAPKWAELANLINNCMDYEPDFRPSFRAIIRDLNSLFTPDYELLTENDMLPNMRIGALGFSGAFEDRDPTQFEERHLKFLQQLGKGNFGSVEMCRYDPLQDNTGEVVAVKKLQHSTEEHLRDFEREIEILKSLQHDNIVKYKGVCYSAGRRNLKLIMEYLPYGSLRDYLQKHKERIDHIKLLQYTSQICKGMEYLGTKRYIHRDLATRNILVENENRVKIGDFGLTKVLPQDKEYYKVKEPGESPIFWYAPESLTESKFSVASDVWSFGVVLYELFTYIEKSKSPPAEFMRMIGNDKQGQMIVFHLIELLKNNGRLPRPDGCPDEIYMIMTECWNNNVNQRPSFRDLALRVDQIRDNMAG
T1 sequence (O60674 whole entry): as above

## CC(=O)O[C@@]12CO[C@@H]1C[C@H](O)[C@@]1(C)C(=O)[C@H](O)C3=C(C)[C@@H](OC(=O)[C@H](O)[C@@H](NC(=O)OC(C)(C)C)c4ccccc4)C[C@@](O)([C@@H](OC(=O)c4ccccc4)[C@H]21)C3(C)C [docetaxel, reference compound]
[1]; [19]
  nuclear Stat5a/b levels in CWR22Pc tumors (IHC): no effect

## CC(O)(CS(=O)(=O)c1ccc(F)cc1)C(=O)Nc1ccc(C#N)c(C(F)(F)F)c1 (stereo not drawn) [bicalutamide, reference compound]
[1]; 50 mg/kg daily oral, 21 days from day 12
  suppression of primary CWR22Pc tumor growth (TW 1): 30%
[1]; [19]
  nuclear Stat5a/b levels in CWR22Pc tumors (IHC): no effect

## Cc1cc(Nc2nc(N[C@@H](C)c3ncc(F)cn3)ncc2Cl)n[nH]1 [AZD1480, 5-Chloro-N(2)-[(1S)-1-(5-fluoropyrimidin-2-yl)ethyl]-N(4)-(5-methyl-1H-pyrazol-3-yl)pyrimidine-2,4-diamine]
[2]; 10 mg/kg daily
  suppression of orthotopic tumor growth: 6%
[2]; 30 mg/kg daily
  suppression of orthotopic tumor growth: 54%
[3]
  hPrl-induced Stat5a/b dimerization: potently inhibited
[4]
  increase in caspase-3 activation: 200%
[5]
  GI50: 2080 nM
[6]
  pIC50: 8.15
[7]; 9 responsive PCs, both AZD1480 treatment groups
  nuclear Stat5a/b levels in explants: significantly decreased
[7]; 7 days culture
  clinical PCs not responding (non-responders): 3 of the 12 and 3
  clinical PCs responding by loss of viable epithelium (responders): Nine of 12
[7]; responders, 7 days culture
  concentration from which extensive loss of viable epithelium starts: 25 µM
[8]
  GI50: 3520 nM
[1]; 30 mg/kg daily oral, 21 days from day 12
  inhibition of primary CWR22Pc tumor growth (TW 1): 73%
[1]; 30 mg/kg daily oral, from day 13 after androgen deprivation
  emergence of CR CWR22Pc tumors (TW 2): significantly blocked
[1]; 30 mg/kg daily oral, from day 23 after androgen deprivation
  growth of established CR CWR22Pc tumors (TW 3): significantly blocked
[1]; TWs 2 and 3, vs docetaxel-treated mice
  overall survival of tumor-bearing mice: better overall survival
[1]; immunoblotting, TWs 1, 2 and 3
  levels of full-length AR, AR splice variants and tissue PSA in tumor lysates: did not affect
[1]; [19]
  nuclear Stat5a/b levels in CWR22Pc tumors (IHC): decreased nuclear Stat5a/b levels in all TWs significantly
[1]; tumors harvested at end of treatment, all TWs
  fraction of viable tumor cells in CWR22Pc tumors: reduced the fraction of viable tumor cells in all TWs
[9]
  GI50: 482 nM
[10]; read-out: IC50 for Prl-induced Stat5b phosphorylation, serum-starved CWR22Rv1 cells, 10 nM hPrl
  pIC50: 7.32
[10]; read-out: IC50 for Stat5b phosphorylation (constitutive), exponentially growing CWR22Rv1 cells
  pIC50: 7.19
[11]
  GI50: 438 nM
[12]; read-out: IC50 for Prl-induced Stat5b phosphorylation, serum-starved CWR22Pc cells, 10 nM hPrl
  pIC50: 7.15
[12]; read-out: IC50 for Stat5b phosphorylation (constitutive), exponentially growing CWR22Pc cells
  pIC50: 7.19
[13]
  GI50: 1760 nM
[14]; 10 mg/kg daily
  suppression of s.c. tumor growth at end of treatment: 52%
[14]; 30 mg/kg daily
  suppression of s.c. tumor growth at end of treatment: 72%
[14]; 2 h following 30 mg/kg
  Stat5a/b phosphorylation in s.c. xenograft tumor lysates: significant inhibition of Stat5a/b phosphorylation
[14]; tumors harvested after 11 days of drug treatment
  decrease in nuclear Stat5a/b in tumor tissues relative to control (IHC): 70%
[15]
  increase in caspase-3 activation: 150%
[16]
  ligand-induced nuclear translocation of Stat5a/b: no ligand-induced nuclear immunostaining of Stat5a/b
[17]
  cell cycle distribution: G1, G2-M and dead cells (sub G1): fraction of dead cells (sub G1) was increased at all time points
[18]
  pIC50: 7.80
